# High-throughput results deposited in PubChem BioAssay by Sanford-Burnham Center for Chemical Genomics.
# Most compounds without a hit are left out; they make up all but 1.7% or so of the library.
# DNMT1 block = blocks human DNA methyltransferase DNMT1 | 360,000 tested, 0.83% active | inhibition (reported as % activation of signal), % at 10 µM | AID 588458 | DNMT1 molecular beacon, Hinp1I cleavage, fluorescence; in the data active = inhibition above about 50%
# STEP inh = STEP (human) phosphatase inhibition; recombinant STEP, OMFP fluorogenic substrate, fluorescence; inhibition, % at 20 µM; 360,000 tested, 0.25% active; AID 588621;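 active = inhibition at 20 µM, scaled per plate between control wells, above about 37%, limit read from the data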;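 also: 0% = DMSO with enzyme and substrate and 100% = substrate only without enzyme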
#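 material = STEP tyrosine phosphatase | reagent = fluorogenic phosphatase substrate OMFP at 25 µM final | doses = single compound dose of 20 µM, 1% DMSO final | schedule = 20 min reaction, room temperature, in the dark | measured by = fluorescence, 480/540 nm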
# LMPTP block = LMPTP (human) inhibition. AID 651560. inhibition, % at 20 µM. 360,000 tested, 0.22% active. recombinant LMPTP-A, OMFP fluorogenic substrate, fluorescence intensity;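 active = compounds that cut the enzyme signal by at least half of the control window in the single-dose screen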;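 also: plate controls were DMSO wells with enzyme plus substrate for no effect and substrate without enzyme for full effect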
#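 Test system: LMPTP-A phosphatase enzyme. Amount: LMPTP-A at 0.625 nM final in the reaction. Reagent: OMFP substrate, 400 µM final. Times: 50 min at room temperature. Signal: endpoint fluorescence intensity from OMFP dephosphorylation. Read-out basis: % inhibition. Benchmarks: no-enzyme and uninhibited controls.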
# SUMO1 PPI mod = alters human SUMO1 binding to SIM partners. 360,000 tested, 0.33% active. SUMO1 binding to a labelled peptide, TR-FRET, 1 h. AID 602429. inhibition, % at 20 µM; in the data active = inhibition above about 37%
# Target sequence (P63165 whole entry, looked up): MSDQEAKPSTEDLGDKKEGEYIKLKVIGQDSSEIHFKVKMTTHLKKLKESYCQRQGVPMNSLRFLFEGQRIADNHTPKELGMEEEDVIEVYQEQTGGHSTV
# Scp-1 inhibitor = inhibitors of human Scp-1 phosphatase. Recombinant Scp1, phosphopeptide, malachite green phosphate absorbance. AID 493091. 340,000 tested, 0.88% active. Q9GZU7. inhibition, % at 20 µM;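 active = inhibition above about 50% at 20 µM, limit read from the data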;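 also: plate controls were DMSO wells with enzyme for no effect and wells lacking enzyme for full effect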
# Target sequence (Q9GZU7 76-261 limits assumed): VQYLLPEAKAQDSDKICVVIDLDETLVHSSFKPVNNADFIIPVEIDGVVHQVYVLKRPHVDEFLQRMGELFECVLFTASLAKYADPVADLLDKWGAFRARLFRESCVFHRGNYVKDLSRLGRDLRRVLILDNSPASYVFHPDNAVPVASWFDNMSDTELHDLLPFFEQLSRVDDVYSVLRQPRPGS
#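 Assay system: SCP-1 catalytic fragment, aa 76-261 | Buffer or medium: Tris acetate buffer pH 5.5 with MgCl2 and Tween-20 | Compound: One concentration, 20 µM, with 1.0% DMSO | Also added: Phospho 17-mer peptide substrate | Signal: Absorbance at 630 nm | Incubation: 45 min enzyme reaction at room temperature | Measure: % inhibition of SCP-1 phosphate liberation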
# Numbers without * were called inactive; nt = no result shown; ! = not confirmed by another sample.
SMILES,DNMT1 block,STEP inh,LMPTP block,SUMO1 PPI mod,Scp-1 inhibitor
COc1ccccc1-c1c(C#N)c(N)nc2c1CCc1ccccc1-2,49,-2,6,36*,-2
COc1ccc(/C(C)=N/NC(=O)c2nnn(-c3nonc3N)c2-c2ccccc2)cc1,24,29,52*,2,14
CC1CCN(S(=O)(=O)c2ccc(C(=O)OC(C)C(=O)N(C)C3CCCCC3)cc2)CC1 (centres undefined),1,1,2,3,-3
O=C(OCC(=O)N1CCc2ccccc21)c1ccncc1,3,2,-1,-1,-2
CCOC(=O)C(C(=O)OCC)c1cc(Br)c2noc3c2c1C(=O)c1ccccc1-3,57*,-5,24,36,27
O=C(O)c1cc(N2N=C(C(F)(F)F)/C(=C/C=C/c3ccco3)C2=O)ccc1Cl,84*,94*,78*,105*,69*
CCS(=O)(=O)N1CCN=C1SCc1ccc(F)cc1,1,-3,-1,-3,-2
CC(=O)c1ccc(N2CCN(CC(=O)Nc3ccccc3C(=O)NC3CC3)CC2)c(F)c1,0,-4,-1,0,-4
CC(=O)Nc1cc(-c2ccc(CO)cc2)cn2c(-c3ccc(F)c(Cl)c3)cnc12,-10,-2,2,7,nt
O=C(O)C(CCc1ccccc1)(Cc1ccccc1)C(=O)O,1,2,-2,4,-7
CN(C(=O)CCOc1ccccc1)c1c(N)n(Cc2ccccc2)c(=O)[nH]c1=O,-3,0,-1,-1,-3
COc1ccc(CCNC(=O)c2cc(-c3ccc(C)c(C)c3O)n[nH]2)cc1OC,-7,0,3,37*,-3
Cc1cccc2cc(-c3nc4ccc(C(=O)O)cc4[nH]3)c(=O)oc12,0,18,4,-4,58*
COC(=O)[C@@]12CCCN1[C@H](c1ccc(-c3ccc(C(C)=O)cc3)c(OC)c1)[C@H]1C(=O)N(C)C(=O)[C@H]12,-3,-3,-2,3,-6
COc1ccccc1C(=O)NC(=Nc1nc2ccccc2o1)NC(=O)c1ccccc1OC,0,-3,1,67*!,-7
CC(=O)c1sc(Nc2nc3cc4c(cc3s2)OCO4)nc1C,-3,2,4,40*,-3
Nc1[nH]c(C(=O)c2ccccc2)c(-c2ccccc2C(F)(F)F)c1C(=O)c1cccs1,nt,nt,1,0,nt
CC1(C)C(/C=C/C=C/C=C/C=C2\N(CCCCS(=O)(=O)O)c3ccc4ccccc4c3C2(C)C)=[N+](CCCCS(=O)(=O)[O-])c2ccc3ccccc3c21,88*,12,29,110*,49
COc1ccc(CCNC(=O)c2ccc3nc(-c4ccco4)c(-c4ccco4)nc3c2)cc1OC,98*,22,64*,47*,89*
COCCNC(=S)Nc1ccc(N2CCOCC2)c(S(=O)(=O)Nc2ccc(Cl)cc2)c1,1,6,4,8,nt
Cc1cc(=O)n2ncnc2n1COCCO,2,2,1,3,3
C/C=C\C=C/C(=O)Nc1cccc(C2=NOC3(C2)C[C@@H](C(N)=O)N(C(=O)/C=C/CC)C3)c1 (some centres undefined),-24,0,3,14,29
Cc1ncc(CO)c(/C=N/NC(=S)Nc2cccc(Cl)c2)c1O,-27,64*,5,21,-5
CCCCC1Cc2[nH]c(=S)[nH]c(=O)c2C(C(C)C)O1 (centres undefined),nt,nt,-1,2,nt
CCCCN1C(=O)C(C(=O)OCC)CC2=C1CCCC2=O (centres undefined),5,-2,-1,1,-8
Cc1nc2cc(-c3ccsc3-n3c(C)ccc3C)[nH]n2c(=O)c1Cl,44,-2,50,41*,25
CC(Cc1c[nH]c2ccccc12)C(=O)O (centres undefined),73*,5,0,-2,66*
CC(=O)Nc1ccc(C(=O)OCC(=O)N2CCN(C(=O)c3ccco3)CC2)cc1,6,-2,0,2,-7
CCSc1ccccc1C(=O)N1CCC2(CC1)CC(=O)c1ccccc1O2,1,-2,1,5,-1
c1ccc(Cn2c3ccccc3c3nnc(SCCN4CCCCC4)nc32)cc1,7,-2,3,-13,0
